Activity calls are given as the source filed them. The rule behind the calls is not given here.
Key:
Format in all cases: functional, cell-based
B16-F10 [1] = experiment: Cytotoxicity against mouse B16F10 cells harboring BRAF […] mutation assessed as cell viability by MTS assay
Summary of the method: (§1)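 Pure compounds tested at five concentrations from 50 nM to 20 uM. Readout is MTS viability, with IC50 derived per cell line. JMAR and MDA1986 are head and neck squamous carcinoma lines. B16F10 is a murine melanoma line and SKMEL28 a human melanoma line, both BRAF V600E; SKMEL28 also carries a PTEN mutation.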

SK-MEL-28 [2] = experiment: Cytotoxicity against human SK-MEL-28 cells harboring BRAF […]/PTEN mutation assessed as cell viability by MTS assay; summary of the method: as §1
[3] = Cytotoxicity against human JMAR cells assessed as cell viability by MTS assay; summary of the method: as §1
[4] = Cytotoxicity against human MDA1986 cells assessed as cell viability by MTS assay; summary of the method: as §1
JMAR = experiment: Cytotoxicity against human JMAR cells assessed as membrane disintegration by phase contrast microscopy
Summary of the method: (§2)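 Cells treated with increasing concentrations of saponins, then examined by phase-contrast microscopy for membrane disintegration.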

B16-F10 [5] = experiment: Cytotoxicity against mouse B16F10 cells harboring BRAF […] mutation assessed as membrane disintegration by phase contrast microscopy; summary of the method: as §2
Homo sapiens = organism: Homo sapiens; experiment: Cytotoxicity against human MDA1986 cells assessed as membrane disintegration by phase contrast microscopy; summary of the method: as §2
SK-MEL-28 [6] = experiment: Cytotoxicity against human SK-MEL-28 cells harboring BRAF […]/PTEN mutation assessed as membrane disintegration by phase contrast microscopy; summary of the method: as §2

Compound	IC50 (B16-F10 [1]) [µM]	IC50 (SK-MEL-28 [2]) [µM]	IC50 [3] [µM]	IC50 [4] [µM]	Activity (JMAR)	Activity (B16-F10 [5])	Activity (Homo sapiens)	Activity (SK-MEL-28 [6])
CC(=O)N[C@H]1[C@H](O[C@H]2CC[C@]3(C)[C@H]4CC=C5[C@@H]6CC(C)(C)[C@@H]7C[C@]6(C(=O)O7)[C@H](O)C[C@@]5(C)[C@]4(C)CC[C@H]3C2(C)C)O[C@H](CO[C@@H]2OC[C@H](O)[C@H](O)[C@H]2O[C@@H]2OC[C@H](O)[C@H](O)[C@H]2O)[C@@H](O)[C@@H]1O	> 20	> 20	> 20	> 20				
CC1(C)CC[C@]2(C(=O)O)[C@H](O)C[C@]3(C)C(=CC[C@@H]4[C@@]5(C)CC[C@H](O[C@@H]6O[C@H](CO[C@@H]7OC[C@H](O)[C@H](O)[C@H]7O[C@@H]7OC[C@@H](O)[C@H](O)[C@H]7O)[C@@H](O)[C@H](O)[C@H]6O[C@@H]6O[C@H](CO)[C@@H](O)[C@H](O)[C@H]6O)C(C)(C)[C@@H]5CC[C@]43C)[C@@H]2C1	> 20	> 20	> 20	> 20				
CC(=O)N[C@H]1[C@H](O[C@H]2CC[C@]3(C)[C@H]4CC=C5[C@@H]6CC(C)(C)CC[C@]6(C(=O)O)CC[C@@]5(C)[C@]4(C)CC[C@H]3C2(C)C)O[C@H](CO[C@@H]2OC[C@H](O)[C@H](O)[C@H]2O)[C@@H](O)[C@@H]1O	4.7	12.4	8.7	7.3	inactive	inactive	inactive	inactive
CC1(C)CC[C@]2(C(=O)O)CC[C@]3(C)C(=CC[C@@H]4[C@@]5(C)CC[C@H](O[C@@H]6O[C@H](CO[C@@H]7OC[C@H](O)[C@H](O)[C@H]7O[C@@H]7OC[C@@H](O)[C@H](O)[C@H]7O)[C@@H](O)[C@H](O)[C@H]6O)C(C)(C)[C@@H]5CC[C@]43C)[C@@H]2C1 [PITHEDULOSIDE C]	6.9	8.6	10.1	9	inactive	inactive	inactive	inactive
CC(=O)N[C@H]1[C@H](O[C@H]2CC[C@]3(C)[C@H]4CC=C5[C@@H]6CC(C)(C)CC[C@]6(C(=O)O)[C@H](O)C[C@@]5(C)[C@]4(C)CC[C@H]3C2(C)C)O[C@H](CO[C@@H]2OC[C@H](O)[C@H](O)[C@H]2O)[C@@H](O)[C@@H]1O	5.1	9.2	2.8	1.8	inactive	inactive	inactive	inactive
CC1(C)CC[C@]2(C(=O)O)CC[C@]3(C)C(=CC[C@@H]4[C@@]5(C)CC[C@H](O[C@@H]6O[C@H](CO[C@@H]7OC[C@H](O)[C@H](O)[C@H]7O[C@@H]7OC[C@H](O)[C@H](O)[C@H]7O)[C@@H](O)[C@H](O)[C@H]6O)C(C)(C)[C@@H]5CC[C@]43C)[C@@H]2C1	6.3	8.1	11.5	8.2	inactive	inactive	inactive	inactive
CC1(C)CC[C@]2(C(=O)O)CC[C@]3(C)C(=CC[C@@H]4[C@@]5(C)CC[C@H](O[C@@H]6O[C@H](CO)[C@@H](O)[C@H](O)[C@H]6O[C@@H]6O[C@H](CO)[C@@H](O)[C@H](O)[C@H]6O)C(C)(C)[C@@H]5CC[C@]43C)[C@@H]2C1 [ACUTOSIDE A]	> 20	> 20	> 20	> 20				
CC1(C)CC[C@]2(C(=O)O)[C@H](O)C[C@]3(C)C(=CC[C@@H]4[C@@]5(C)CC[C@H](O[C@@H]6O[C@H](CO[C@@H]7OC[C@H](O)[C@H](O)[C@H]7O[C@@H]7OC[C@H](O)[C@H](O)[C@H]7O)[C@@H](O)[C@H](O)[C@H]6O[C@@H]6O[C@H](CO)[C@@H](O)[C@H](O)[C@H]6O)C(C)(C)[C@@H]5CC[C@]43C)[C@@H]2C1	> 20	> 20	> 20	> 20				
CC(=O)N[C@H]1[C@H](O[C@H]2CC[C@]3(C)[C@H]4CC=C5[C@@H]6CC(C)(C)[C@@H]7C[C@]6(C(=O)O7)[C@H](O)C[C@@]5(C)[C@]4(C)CC[C@H]3C2(C)C)O[C@H](CO[C@@H]2OC[C@H](O)[C@H](O)[C@H]2O[C@@H]2OC[C@@H](O)[C@H](O)[C@H]2O)[C@@H](O)[C@@H]1O [PROSAPOGENIN 4]	> 20	> 20	> 20	> 20				
